Data reported in ChEMBL document CHEMBL2086351, “Α-aryl-N-alkyl nitrones, as potential agents for stroke treatment: synthesis, theoretical calculations, antioxidant, anti-inflammatory, neuroprotective, and brain-blood barrier permeability properties” (J Med Chem, 2012).
Calls of active or inactive are those of the source. The calls are words filed in the database; no cut-off is given here.

How the values were obtained:
[1] = test system: Radical scavenging activity; assay: Antioxidant activity assessed as DPPH radical scavenging activity at 15 uM after 2 hrs by spectrophotometric analysis; type: functional
[2] = Antioxidant activity assessed as Fe3+/ascorbic acid-induced hydroxyl radical scavenging activity at 0.1 mM after 30 mins; type: functional
Outline: (§1)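 Tested in vitro at 0.1 mM. The hydroxyl radical line measures competition with DMSO for hydroxyl radicals. Superoxide was generated at pH 7.4 and read as nitroblue tetrazolium reduction to formazan at 560 nm. LOX inhibition was measured by UV absorbance enzyme assay with plant lipoxygenase.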

[3] = test system: Rattus norvegicus; assay: Antiinflammatory activity in Fisher 344 rat assessed as inhibition of carrageenan-induced paw edema at 0.01 mmol/kg, ip measured 3.5 hrs after carrageenan challenge; type: functional; settings: Fisher 344, ip
Outline: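 Percent inhibition of carrageenan-induced rat paw oedema relative to untreated controls. Compounds given at 0.01 mmol/kg. Six animals per group in two independent experiments (n = 6 × 2), reported as mean ± SD. Significance versus controls by Student's t test.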

[4] = Antioxidant activity assessed as inhibition of AAPH-induced lipid peroxidation at 0.1 mM by UV spectrophotometric analysis; type: functional
[5] = molecular target: Lipoxygenase (Glycine max) (UniProt Q39829); assay: Inhibition of soybean lipoxygenase assessed as conversion of sodium linoleate to 13-hydroperoxylinoleic acid at 0.1 mM by competitive inhibition assay; outline: as §1
[6] = Antioxidant activity assessed as superoxide anion radical scavenging activity at 0.1 mM after 10 mins by tetrazolium dye assay; type: functional; outline: as §1
[7] = Antioxidant activity against AAPH-induced lipid peroxidation assessed as induction time of inhibition at 0.1 mM; type: functional
[8] = Neuroprotective activity in Sprague-Dawley rat primary cortical neurons assessed as reversal of oxygen-glucose deprivation-induced neuronal damage treated 4 hrs after OGD challenge measured after 24 hrs MTT assay; type: functional, cell-based; settings: Cerebral cortex neuron
Outline: (§2)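 Primary cerebral cortex neurons, cultured 6–8 days, underwent 4 h oxygen–glucose deprivation. Compounds (0.1 μM–10 mM range) were added at the start of a 24 h reperfusion. Viability was read by MTT with untreated control as 100%. Neuroprotection = % recovery from the reperfusion-only value (0%) to control (100%). Three to five independent experiments; mean ± SEM.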

[9] = Induction of NO release in phosphate buffer at pH 7.4 assessed as nitrite level at 0.1 mM by nitrate reductase/NADPH based Griess assay in presence of L-cysteine; type: physicochemical; settings: pH 7.4, 100 µM
Outline: (§3)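 Compounds at 100 μM final were dissolved in phosphate buffer pH 7.4 containing L-cysteine. Released NO was measured. Where indicated, 1 mM cysteine and a nitrate reductase/NADPH system were used. Sodium nitroprusside served as reference.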

[10] = Induction of NO release in phosphate buffer at pH 7.4 at 0.1 mM by Griess assay in presence of L-cysteine; type: physicochemical; settings: pH 7.4, 100 µM; outline: as §3
[11] = Neuroprotective activity in Sprague-Dawley rat primary cortical neurons assessed as reversal of oxygen-glucose deprivation-induced neuronal damage at 5 mM by treated 4 hrs after OGD challenge measured after 24 hrs MTT assay relative to control; type: functional, cell-based; settings: Cerebral cortex neuron; outline: as §2
[12] = Neuroprotective activity in Sprague-Dawley rat primary cortical neurons assessed as reversal of oxygen-glucose deprivation-induced neuronal damage at 250 uM by treated 4 hrs after OGD challenge measured after 24 hrs by LDH release assay relative to control; type: functional, Cerebral cortex neuron
Outline: (§4)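 Primary cortical neurons, cultured 6–8 days, underwent 4 h oxygen–glucose deprivation followed by 24 h reperfusion. Compounds (1–250 μM) were added at reperfusion. Necrotic death was read as LDH release, normalized to untreated reperfusion cells as 100%. Four independent experiments; mean ± SEM; one-way ANOVA with Holm–Sidak post test.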

[13] = Neuroprotective activity in Sprague-Dawley rat primary cortical neurons assessed as reversal of oxygen-glucose deprivation-induced neuronal damage at 100 uM by treated 4 hrs after OGD challenge measured after 24 hrs by LDH release assay relative to control; type: functional, Cerebral cortex neuron; outline: as §4
[14] = Permeability of the compound at pH 7.4 by PAMPA; type: ADME; settings: read-out: permeability
Outline: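 PAMPA-BBB method of Di et al. (passive blood–brain barrier permeation). Effective permeability is reported as Pe in 10−6 cm s−1.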

[15] = Neuroprotective activity in Sprague-Dawley rat primary cortical neurons assessed as reversal of oxygen-glucose deprivation-induced neuronal damage at 1 uM by treated 4 hrs after OGD challenge measured after 24 hrs by LDH release assay relative to control; type: functional, Cerebral cortex neuron; outline: as §4
[16] = test system: Mus musculus; assay: Neuroprotective activity in NMRI mouse assessed as protection against tert-butyl hydroperoxide-mediated lethality at 150 mg/kg, ip administered 30 mins before t-BHP challenge measured after 1 to 24 hrs; type: functional; settings: route intraperitoneal
[17] = test system: Radical scavenging activity; assay: Antioxidant activity assessed as DPPH radical scavenging activity at 0.5 mM after 2 hrs by spectrophotometric analysis; type: functional
Outline: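 DPPH radical test, measuring initial absorbance and absorbance after reaction spectrophotometrically.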

[18] = Neuroprotective activity in Sprague-Dawley rat primary cortical neurons assessed as reversal of oxygen-glucose deprivation-induced neuronal damage at 10 uM by treated 4 hrs after OGD challenge measured after 24 hrs by LDH release assay relative to control; type: functional, Cerebral cortex neuron; outline: as §4

SMILES: O=c1c(O)c(-c2ccc(O)c(O)c2)oc2cc(O)cc(O)c12
- Activity [1]: 94.2%

SMILES: C/[N+]([O-])=C/c1ccccc1
- Activity [2]: 77%
- inhibition in vivo at 10 µmol/kg [3]: 26.5%
- inhibition [4]: 5%
- inhibition [5]: 22%
- Activity [6]: 8%
- TIME [7]: 0.0167 h
- Activity [8]: inactive

SMILES: CC(C)(C)/[N+]([O-])=C/c1cccnc1Cl
- Activity [2]: 30%
- Activity [9]: 4%
- inhibition [4]: 37%
- inhibition [5]: 59%
- Activity [6]: 5%
- TIME [7]: 0.497 h
- Activity [10]: 2%

SMILES: COc1cc(/C=[N+](\[O-])Cc2ccccc2)ccc1O
- Activity [2]: 52%
- Activity [9]: 10%
- inhibition [4]: 90%
- TIME [7]: 1.47 h
- Activity [10]: 9%
- Activity [8]: inactive

SMILES: CC(C)(C)/[N+]([O-])=C/c1ccccc1
- Activity [2]: 90%
- Activity [9]: 4.5%
- inhibition [4]: inactive
- Activity [11]: -13.4%
- inhibition [5]: 83%
- Activity [12]: 73.2%
- Activity [6]: 15%
- Activity [13]: 67.82%
- TIME [7]: 0 h
- Activity [10]: 2%
- Activity [8]: inactive

SMILES: O=[N+]([O-])OCCOc1ccc(/C=[N+](\[O-])Cc2ccccc2)cc1
- Papp [14]: 16.8 ×10⁻⁶ cm/s
- Activity [2]: 100%
- inhibition [4]: 64%
- inhibition [5]: 21%
- Activity [15]: 47.48%
- TIME [7]: 0.767 h
- Activity [16]: 22%

SMILES: [O-]/[N+](=C\c1ccc(Br)o1)Cc1ccccc1
- Activity [17]: 8.6%
- inhibition [5]: 17%
- Activity [15]: 61.87%
- TIME [7]: 0 h
- Activity [18]: 114.17%
- Activity [16]: 42%

SMILES: CC(Cc1ccc(O)c(O)c1)C(C)Cc1ccc(O)c(O)c1 (centres undefined)
- inhibition [5]: 40%

SMILES: COc1cc(Br)c(/C=[N+](\[O-])C(C)(C)C)cc1OC
- Activity [2]: 90%
- Activity [9]: 2%
- inhibition [4]: 47%
- Activity [6]: 15%
- TIME [7]: 0.00867 h
- Activity [10]: 1%

SMILES: CC(C)(C)/[N+]([O-])=C/c1ccc(OCCCO[N+](=O)[O-])cc1
- Activity [2]: 54%
- Activity [17]: 0.4%
- inhibition [4]: 49%
- inhibition [5]: 57%
- Activity [6]: 2%
- Activity [13]: 55.57%
- TIME [7]: 0.783 h
- Activity [16]: 30%

SMILES: CC(C)(C)/[N+]([O-])=C/c1ccc(OCCO[N+](=O)[O-])cc1
- Activity [2]: 98%
- Activity [17]: 0.6%
- inhibition [5]: 19%
- Activity [12]: 79.21%
- Activity [6]: 19%
- TIME [7]: 0 h
- Activity [16]: 18%

SMILES: CC(C)(C)c1cc(/C=[N+](\[O-])C(C)(C)C)cc(C(C)(C)C)c1O
- Activity [17]: 78.6%
- inhibition [4]: 9%
- inhibition [5]: inactive
- TIME [7]: 0.29 h
- Activity [16]: 80%

SMILES: COc1ccc2c(c1)c(CC(=O)O)c(C)n2C(=O)c1ccc(Cl)cc1 [INDOMETHACIN]
- inhibition in vivo at 10 µmol/kg [3]: 47%

SMILES: Cc1c(C)c2c(c(C)c1O)CCC(C)(C(=O)O)O2 (centres undefined)
- Activity [2]: 73%
- inhibition [4]: 63%
- TIME [7]: 1.03 h

SMILES: COc1cc(Br)c(/C=[N+](\[O-])Cc2ccccc2)cc1OC
- Activity [9]: 1%
- inhibition [4]: inactive
- inhibition [5]: 21%
- Activity [6]: 16%
- TIME [7]: 0.895 h
- Activity [10]: 1%

SMILES: COc1ccc2c(c1)cc(/C=[N+](\[O-])C(C)(C)C)n2C
- Activity [2]: 79.5%
- Activity [9]: 5%
- inhibition [4]: 80%
- inhibition [5]: 31%
- Activity [6]: 5%
- TIME [7]: 0.73 h
- Activity [10]: 3%
